Source: ChEMBL document CHEMBL3616436, “Synthesis, cytotoxicity and antimicrobial activity of thiourea derivatives incorporating 3-(trifluoromethyl)phenyl moiety” (Eur J Med Chem, 2015)
The source made the active and inactive calls. The rule behind the calls is not given here.

Tests used:
Candida albicans [1] = assay: Antimicrobial activity against Candida albicans ATCC 90028 after 24 hrs by twofold serial microdilution method; format: functional, organism-based
[2] = Cytotoxicity against human MT4 cells; format: cell-based
[3] = test system: Bordetella bronchiseptica; assay: Antimicrobial activity against Bordetella bronchiseptica ATCC 4617 after 18 hrs by twofold serial microdilution method; format: functional, organism-based
WIL2-NS = assay: Cytotoxicity against human WIL2-NS cells after 96 hrs by MTT assay; format: functional
Outline: (§1)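 Leukaemia/lymphoma lines seeded at 1×10^5 cells/ml in RPMI-1640 with 10% FCS and penicillin/streptomycin; incubated with serial dilutions at 37°C, 5% CO2; viability by MTT after 96 h; value is concentration reducing proliferation by 50%, with untreated controls undergoing at least three rounds of multiplication.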

[4] = Antiviral activity against Bovine viral diarrhea virus 1-NADL ATCC VR-534 infected in MDBK cells assessed as protection against virus-induced cytopathogenicity after 3 to 4 days by MTT assay; format: functional, cell-based; conditions: Bovine viral diarrhea virus isolates and strains, ATCC VR-534, MDBK
Outline: (§2)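 Cells seeded in 96-well plates (BHK 5x10^4, MDBK 3x10^4 cells/well), grown overnight to confluence, infected at m.o.i. 0.01 (BHK for Reo-1, MDBK for BVDV); serial compound dilutions in maintenance medium with 0.5% inactivated FBS added after 1 h; viability by MTT after 3–4 days at 37°C; EC50 for 50% protection by linear regression.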

Human alphaherpesvirus 1 = assay: Antiviral activity against Human herpesvirus 1 KOS ATCC VR-1493 infected in African green monkey Vero 76 cells assessed as reduction of virus-plaque formation after 3 days by crystal violet staining; format: functional, organism-based; conditions: Human alphaherpesvirus 1, KOS ATCC VR1493, Vero, 72 h
Outline: (§3)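 Plaque reduction: Vero-76 at 2x10^5 cells/well grown to confluent monolayers, infected 2 h at 50–100 PFU/well; after removing unadsorbed virus, overlay of D-MEM, 1% inactivated FBS, 0.75% methylcellulose with or without serial compound dilutions; 3 days at 37°C, fixed and stained with crystal violet in 50% ethanol, plaques counted; EC50 by linear regression.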

Escherichia coli [5] = assay: Antimicrobial activity against Escherichia coli ATCC 10538 after 18 hrs by twofold serial microdilution method; format: functional, organism-based
[6] = Cytotoxicity against African green monkey Vero 76 cells assessed as cell viability after 48 to 96 hrs by crystal violet staining; format: cell-based; conditions: chlorocebus sabaeus
CCRF-CEM = assay: Cytotoxicity against human CCRF-CEM cells after 96 hrs by MTT assay; format: functional; outline: as §1
Yellow fever virus = assay: Antiviral activity against Yellow fever virus 17D infected in BHK cells assessed as protection against virus-induced cytopathogenicity after 3 to 4 days by MTT assay; format: functional, cell-based
[7] = Cytotoxicity against bovine MDBK cells assessed as cell viability after 48 to 96 hrs by MTT assay; format: cell-based, Bos taurus; conditions: cattle
Poliovirus 1 = assay: Antiviral activity against Poliovirus type 1 ATCC VR-1562 infected in African green monkey Vero 76 cells assessed as reduction of virus-plaque formation after 2 days by crystal violet staining; format: functional, organism-based; conditions: Enterovirus C, ATCC VR-1562, Vero, 48 h
[8] = test system: Human immunodeficiency virus 1; assay: Antiviral activity against HIV1 3B infected in human MT4 cells assessed as protection against virus-induced cytopathogenicity by MTT assay; format: functional, organism-based; conditions: Human immunodeficiency virus 1, 3B
Coxsackievirus B5 = assay: Antiviral activity against Human coxsackievirus B5 ATCC VR-29 infected in African green monkey Vero 76 cells assessed as reduction of virus-plaque formation after 3 days by crystal violet staining; format: functional, organism-based; conditions: Enterovirus B, ATCC VR-29, Vero, 72 h; outline: as §3
[9] = Cytotoxicity against BHK cells assessed as cell viability after 48 to 96 hrs by MTT assay; format: cell-based, Mesocricetus auratus; conditions: hamster
[10] = test system: Mammalian orthoreovirus 1; assay: Antiviral activity against Reovirus type-1 ATCC VR-214 infected in BHK cells assessed as protection against virus-induced cytopathogenicity after 3 to 4 days by MTT assay; format: functional, cell-based; conditions: Mammalian orthoreovirus 1, ATCC VR-214, BHK; outline: as §2
Pseudomonas aeruginosa [11] = assay: Antimicrobial activity against Pseudomonas aeruginosa NCTC 6749 after 18 hrs by twofold serial microdilution method; format: functional, organism-based
Escherichia coli [12] = assay: Antimicrobial activity against Escherichia coli NCTC 8196 after 18 hrs by twofold serial microdilution method; format: functional, organism-based
[13] = test system: Vesicular stomatitis virus; assay: Antiviral activity against Vesicular stomatitis virus ATCC VR 1540 infected in African green monkey Vero 76 cells assessed as reduction of virus-plaque formation after 2 days by crystal violet staining; format: functional, organism-based; conditions: ATCC VR 1540, Vero, 48 h
Candida albicans [14] = assay: Antimicrobial activity against Candida albicans ATCC 10231 after 24 hrs by twofold serial microdilution method; format: functional, organism-based
Candida parapsilosis = assay: Antimicrobial activity against Candida parapsilosis ATCC 22019 after 24 hrs by twofold serial microdilution method; format: functional, organism-based
CCRF-SB = assay: Cytotoxicity against human CCRF-SB cells after 96 hrs by MTT assay; format: functional; outline: as §1
Pseudomonas aeruginosa [15] = assay: Antimicrobial activity against Pseudomonas aeruginosa ATCC 27863 after 18 hrs by twofold serial microdilution method; format: functional, organism-based
Vaccinia virus = assay: Antiviral activity against Human Vaccinia virus ATCC VR-1549 infected in African green monkey Vero 76 cells assessed as reduction of virus-plaque formation after 3 days by crystal violet staining; format: functional, organism-based; conditions: Orthopoxvirus vaccinia, ATCC VR-1549, Vero, 72 h
Escherichia coli [16] = assay: Antimicrobial activity against Escherichia coli ATCC 25922 after 18 hrs by twofold serial microdilution method; format: functional, organism-based
Pseudomonas aeruginosa [17] = assay: Antimicrobial activity against Pseudomonas aeruginosa ATCC 15442 after 18 hrs by twofold serial microdilution method; format: functional, organism-based

FC(F)(F)c1cccc(NC(=S)Nc2ccc(I)cc2)c1
Activity (Candida albicans [1]): inactive | CC50 [2]: 10 µM | Activity [3]: inactive | CC50 (WIL2-NS): 8 µM | EC50 [4]: > 9.5 µM | EC50 (Human alphaherpesvirus 1): > 9.5 µM | Activity (Escherichia coli [5]): inactive | CC50 [6]: 9.5 µM | CC50 (CCRF-CEM): 8 µM | EC50 (Yellow fever virus): > 9.4 µM | CC50 [7]: 9.5 µM | EC50 (Poliovirus 1): > 9.5 µM | EC50 [8]: > 10.5 µM | EC50 (Coxsackievirus B5): > 9.5 µM | CC50 [9]: 9.4 µM | EC50 [10]: > 9.4 µM | Activity (Pseudomonas aeruginosa [11]): inactive | Activity (Escherichia coli [12]): inactive | EC50 [13]: > 9.5 µM | Activity (Candida albicans [14]): inactive | Activity (Candida parapsilosis): inactive | CC50 (CCRF-SB): 9.1 µM | Activity (Pseudomonas aeruginosa [15]): inactive | EC50 (Vaccinia virus): > 9.5 µM | Activity (Escherichia coli [16]): inactive | Activity (Pseudomonas aeruginosa [17]): inactive
